# ChEMBL document CHEMBL2203171, “The use of small molecule probes to study spatially separated stimulus-induced signaling pathways” (Bioorg Med Chem Lett, 2012)
# Activity calls are given as the source filed them. The rule behind the calls is not given here.
# Target: T1, Toll-like receptor 9 (Mus musculus) (UniProt Q9EQU3)
# T1 sequence (whole entry): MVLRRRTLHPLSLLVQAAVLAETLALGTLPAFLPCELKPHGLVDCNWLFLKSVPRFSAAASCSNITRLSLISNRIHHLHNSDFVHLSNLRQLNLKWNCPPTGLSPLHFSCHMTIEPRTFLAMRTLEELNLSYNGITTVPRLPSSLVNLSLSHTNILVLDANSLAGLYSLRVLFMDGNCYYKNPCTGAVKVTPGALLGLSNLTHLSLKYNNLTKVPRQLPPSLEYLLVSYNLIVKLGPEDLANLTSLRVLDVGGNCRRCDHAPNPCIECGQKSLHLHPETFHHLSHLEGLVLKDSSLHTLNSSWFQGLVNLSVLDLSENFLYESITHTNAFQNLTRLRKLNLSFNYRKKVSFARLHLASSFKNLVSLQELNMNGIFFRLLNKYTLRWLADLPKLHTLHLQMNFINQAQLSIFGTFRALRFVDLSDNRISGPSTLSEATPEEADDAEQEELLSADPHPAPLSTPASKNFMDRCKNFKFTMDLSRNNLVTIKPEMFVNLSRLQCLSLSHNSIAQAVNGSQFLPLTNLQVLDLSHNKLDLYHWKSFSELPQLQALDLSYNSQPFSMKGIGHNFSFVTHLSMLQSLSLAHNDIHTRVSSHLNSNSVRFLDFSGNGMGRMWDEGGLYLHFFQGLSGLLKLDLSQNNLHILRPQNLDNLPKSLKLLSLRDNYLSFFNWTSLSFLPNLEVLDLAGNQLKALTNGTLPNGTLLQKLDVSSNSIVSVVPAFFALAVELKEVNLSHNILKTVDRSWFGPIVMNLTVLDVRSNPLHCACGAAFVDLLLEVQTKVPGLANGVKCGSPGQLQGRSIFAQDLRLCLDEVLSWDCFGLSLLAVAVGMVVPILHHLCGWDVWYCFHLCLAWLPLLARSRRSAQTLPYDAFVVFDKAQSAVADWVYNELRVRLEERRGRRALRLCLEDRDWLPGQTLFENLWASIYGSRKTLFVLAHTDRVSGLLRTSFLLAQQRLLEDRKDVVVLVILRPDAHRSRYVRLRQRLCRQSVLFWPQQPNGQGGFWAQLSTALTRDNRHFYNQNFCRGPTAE
# Assay: Inhibition of MyD88 recruitment to TLR9 in C57BL/6 mouse BMDM cells assessed as inhibition of CpG-induced IkappaBalpha phosphorylation up to 90 mins by Western blot analysis
# Type: cell-based
# Outline: (§1)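 Bone marrow macrophages from C57BL/6 mice, grown in 70% growth medium (DMEM, 10% FBS) plus 30% L929-conditioned medium and given fresh medium 12-14 h before stimulation. Stimuli: IL-1 40 ng/ml, HKSA ~10^8 cfu/ml, pI:pC 50 μg/ml or CpG 10 μg/ml, ± compound at 10 μM (final) added from a 200x DMSO stock. IκBα and p38 profiled by immunoblot. Three independent experiments, quantitated and normalized.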
row,inhibition,Compound
1,Active,O=C(CCCCCN1C(=O)CCC1=O)Oc1ccc2cc(C(C(=O)NCc3ccccc3)N(C(=O)Cc3ccc4c(c3)OCO4)C3CC3)ccc2c1 (centres undefined)
2,Active,O=C(CCCCCN1C(=O)C=CC1=O)Oc1ccc2cc(C(C(=O)NCc3ccccc3)N(C(=O)Cc3ccc4c(c3)OCO4)C3CC3)ccc2c1 (centres undefined)
3,Active,O=C(CCCCCCCC(=O)ON1C(=O)CCC1=O)Oc1ccc2cc(C(C(=O)NCc3ccccc3)N(C(=O)Cc3ccc4c(c3)OCO4)C3CC3)ccc2c1 (centres undefined)

# Target: T2, Inhibitor of nuclear factor kappa-B kinase subunit beta (Mus musculus) (UniProt O88351)
# T2 sequence (whole entry): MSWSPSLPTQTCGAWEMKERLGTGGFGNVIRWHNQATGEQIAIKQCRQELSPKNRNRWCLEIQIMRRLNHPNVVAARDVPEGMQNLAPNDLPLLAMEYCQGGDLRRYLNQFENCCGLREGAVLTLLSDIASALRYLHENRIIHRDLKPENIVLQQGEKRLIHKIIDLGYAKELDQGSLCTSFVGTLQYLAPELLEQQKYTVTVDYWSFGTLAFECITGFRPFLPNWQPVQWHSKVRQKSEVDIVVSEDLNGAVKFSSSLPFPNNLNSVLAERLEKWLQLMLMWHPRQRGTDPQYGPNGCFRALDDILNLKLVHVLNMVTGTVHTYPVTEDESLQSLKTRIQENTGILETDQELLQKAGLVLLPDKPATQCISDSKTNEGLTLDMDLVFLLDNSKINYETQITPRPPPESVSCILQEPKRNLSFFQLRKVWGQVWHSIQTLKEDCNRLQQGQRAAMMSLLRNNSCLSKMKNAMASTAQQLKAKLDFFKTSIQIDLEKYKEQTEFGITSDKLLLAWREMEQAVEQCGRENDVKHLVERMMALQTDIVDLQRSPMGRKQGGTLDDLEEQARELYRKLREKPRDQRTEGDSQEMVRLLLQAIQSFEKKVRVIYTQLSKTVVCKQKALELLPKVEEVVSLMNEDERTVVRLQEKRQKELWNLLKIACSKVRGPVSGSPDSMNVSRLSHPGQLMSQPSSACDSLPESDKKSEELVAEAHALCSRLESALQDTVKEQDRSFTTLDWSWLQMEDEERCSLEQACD
# Assay: Inhibition of IKKbeta in C57BL/6 mouse BMDM cells assessed as inhibition of LPS-induced IkappaBalpha phosphorylation at 50 uM up to 90 mins by Western blot analysis
# Type: cell-based
row,inhibition of IkappaBalpha phosphorylation (active/not active),Compound
1,inactive,O=C(CCCCCN1C(=O)CCC1=O)Oc1ccc2cc(C(C(=O)NCc3ccccc3)N(C(=O)Cc3ccc4c(c3)OCO4)C3CC3)ccc2c1 (centres undefined)
2,Active,O=C(CCCCCN1C(=O)C=CC1=O)Oc1ccc2cc(C(C(=O)NCc3ccccc3)N(C(=O)Cc3ccc4c(c3)OCO4)C3CC3)ccc2c1 (centres undefined)
3,Active,O=C(CCCCCCCC(=O)ON1C(=O)CCC1=O)Oc1ccc2cc(C(C(=O)NCc3ccccc3)N(C(=O)Cc3ccc4c(c3)OCO4)C3CC3)ccc2c1 (centres undefined)

# Target: T3, Toll-like receptor 3 (Mus musculus) (UniProt Q99MB1)
# T3 sequence (whole entry): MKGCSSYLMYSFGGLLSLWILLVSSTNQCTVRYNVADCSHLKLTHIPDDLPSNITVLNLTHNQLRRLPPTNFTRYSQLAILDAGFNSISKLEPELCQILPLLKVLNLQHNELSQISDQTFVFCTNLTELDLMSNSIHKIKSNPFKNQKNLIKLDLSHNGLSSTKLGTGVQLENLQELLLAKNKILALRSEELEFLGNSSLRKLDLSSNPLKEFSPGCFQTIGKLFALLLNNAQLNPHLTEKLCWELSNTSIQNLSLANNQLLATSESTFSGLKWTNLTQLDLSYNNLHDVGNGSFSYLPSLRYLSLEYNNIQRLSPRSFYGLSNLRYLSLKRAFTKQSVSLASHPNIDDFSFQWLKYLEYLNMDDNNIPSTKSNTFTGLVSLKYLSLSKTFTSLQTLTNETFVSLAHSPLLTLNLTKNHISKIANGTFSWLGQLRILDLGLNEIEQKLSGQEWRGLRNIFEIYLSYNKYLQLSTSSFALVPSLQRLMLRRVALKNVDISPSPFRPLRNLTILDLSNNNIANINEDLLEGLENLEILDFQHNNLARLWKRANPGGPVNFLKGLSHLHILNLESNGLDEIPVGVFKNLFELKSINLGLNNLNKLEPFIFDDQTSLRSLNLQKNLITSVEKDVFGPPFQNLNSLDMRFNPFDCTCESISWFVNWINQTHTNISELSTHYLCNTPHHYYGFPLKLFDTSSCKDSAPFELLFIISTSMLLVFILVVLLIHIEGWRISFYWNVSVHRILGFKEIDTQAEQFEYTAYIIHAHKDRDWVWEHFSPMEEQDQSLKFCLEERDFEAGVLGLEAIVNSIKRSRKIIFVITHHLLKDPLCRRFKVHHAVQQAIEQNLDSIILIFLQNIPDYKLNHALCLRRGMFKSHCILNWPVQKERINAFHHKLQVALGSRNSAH
# Assay: Inhibition of TRIF recruitment to TLR3 in C57BL/6 mouse BMDM cells assessed as inhibition of pI:pC-induced IkappaBalpha degradation up to 90 mins by Western blot analysis
# Type: cell-based
# Outline: as §1
row,inhibition,Compound
1,Active,O=C(CCCCCN1C(=O)CCC1=O)Oc1ccc2cc(C(C(=O)NCc3ccccc3)N(C(=O)Cc3ccc4c(c3)OCO4)C3CC3)ccc2c1 (centres undefined)
2,Active,O=C(CCCCCN1C(=O)C=CC1=O)Oc1ccc2cc(C(C(=O)NCc3ccccc3)N(C(=O)Cc3ccc4c(c3)OCO4)C3CC3)ccc2c1 (centres undefined)
3,Active,O=C(CCCCCCCC(=O)ON1C(=O)CCC1=O)Oc1ccc2cc(C(C(=O)NCc3ccccc3)N(C(=O)Cc3ccc4c(c3)OCO4)C3CC3)ccc2c1 (centres undefined)
